How the values were obtained:
RXRα LBD = target: T1, RXRα LBD (Homo sapiens, UniProt P19793); test: Competition ligand-binding assay with [3H]9-cis-RA; details: Sulindac analogs
T1 sequence (P19793 227-458 limits assumed): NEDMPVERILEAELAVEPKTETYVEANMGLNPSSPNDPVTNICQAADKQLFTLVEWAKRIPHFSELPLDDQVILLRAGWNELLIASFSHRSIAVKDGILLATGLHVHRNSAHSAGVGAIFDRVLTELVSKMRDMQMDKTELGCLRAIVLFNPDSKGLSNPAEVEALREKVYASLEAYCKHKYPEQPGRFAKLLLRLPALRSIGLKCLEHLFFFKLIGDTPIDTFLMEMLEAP
Outline: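 Competitive binding: RXR ligand-binding domain incubated with [3H]-9-cis-RA, with or without unlabeled 9-cis-RA or test compound. Bound radioligand was quantified by liquid scintillation counting.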

AKT activation = AKT activation by immunoblotting; format: cell-based; details: 50 μM
Outline: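 Immunoblot for Ser473-phospho-AKT. Cells were serum-starved overnight and exposed to 100 μM test compound for 1 hr. In TNFα arms, cells were pretreated with compound (100 μM in A549, 50 μM in PC3) for 1 hr and then given TNFα 10 ng/ml for 30 min. Some cells were transfected with RXRα, RARγ or control siRNA for 48 hr beforehand. Compound was dissolved in DMSO.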

[1] = system: HeLa/RXRα/1–134 and RXRα/Δ80 cells; test: Colony formation; format: cell-based; details: 25 μM
Outline: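 Clonogenic survival of HeLa stably expressing RXRα/1–134, and of SW480 or HCT116 stably expressing GFP-RXRα/Δ80. Cells were grown in 6-well plates for 5 days, then exposed to 25 μM test compound in 0.5% serum medium for 3 days. Colonies were fixed with 4% paraformaldehyde and stained with 0.1% crystal violet.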

COX-1 and COX-2 = test: COX Fluorescent Activity Assay; format: biochemical
[2] = system: prostaglandin E2 (PGE2) production, A549 cells; test: Prostaglandin E2 production; format: cell-based
Outline: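 A549 cells were stimulated with TNFα 10 ng/ml for 24 hr, then exposed to test compound for 30 min. PGE2 was measured by enzyme immunoassay kit and expressed as the ratio of PGE2 with compound to PGE2 with vehicle.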

RXRα/Δ80 tumor = RXRα/Δ80 tumor growth in nude mice; format: in vivo, Nude mice (BALB/c); details: 60 mg/kg intraperitoneally, two weeks
[3] = system: cancer cell lines (HepG2, ZR-75-1); test: PARP cleavage and caspase-8 activation by immunoblotting; format: cell-based
Outline: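 Immunoblot for PARP cleavage and cleaved caspase-8 (p43/p41). ZR-75-1 cells were exposed to TNFα and/or test compound (50 or 75 μM) for 6 hr. HepG2 cells in 1% FBS medium received TNFα 10 ng/ml and/or 75 μM compound for 4 hr. Some cells were pretreated with 1 μM SR11237 for 1 hr.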

tRXRα/p85α interaction = target: T2, tRXRα/p85α interaction (Homo sapiens, UniProt P19793); test: tRXRα/p85α interaction by co-immunoprecipitation; format: cell-based; details: A549 cells, 50 μM, absence or presence of TNFα
T2 sequence (P19793 81-462 limits assumed): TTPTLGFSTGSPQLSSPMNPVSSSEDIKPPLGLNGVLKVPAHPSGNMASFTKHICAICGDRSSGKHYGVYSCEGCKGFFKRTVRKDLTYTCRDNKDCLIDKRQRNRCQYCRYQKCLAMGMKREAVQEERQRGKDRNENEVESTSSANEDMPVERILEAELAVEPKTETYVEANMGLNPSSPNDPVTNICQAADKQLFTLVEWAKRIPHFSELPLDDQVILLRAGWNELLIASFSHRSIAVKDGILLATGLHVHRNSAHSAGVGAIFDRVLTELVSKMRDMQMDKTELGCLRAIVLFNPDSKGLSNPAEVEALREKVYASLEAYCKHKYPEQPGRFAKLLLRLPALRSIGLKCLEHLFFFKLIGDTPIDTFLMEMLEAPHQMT
Outline: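 Two co-immunoprecipitation set-ups in A549 cells. (a) Endogenous protein: cells received TNFα 10 ng/ml and/or 100 μM test compound for 30 min, then were immunoprecipitated with the C-terminal ΔN197 RXRα antibody and blotted for p85α. (b) Transfected Flag-p85α and Myc-RXRα/Δ80: cells were pretreated with 50 μM compound for 1 hr, then given TNFα for 30 min, and immunoprecipitated with anti-Flag.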

COX = details: ref Haanen, 2001; cited from earlier work

Q: With `CC1=C(CC(=O)O)c2cc(F)ccc2/C1=C\c1ccc(C(C)C)cc1` [K-80003] as the compound, how does the RXRα-binding activity (RXRα LBD) read?
A: Its RXRα-binding activity is “most potent”.

Q: What about the “Inhibition of RA- and TNFα-induced AKT activation, compared with Sulindac” value (AKT activation) of the same compound?
A: Its value is “much more effective than Sulindac”.

Q: What about the Colony formation [1] of the same compound?
A: The Colony formation was “almost completely suppressed”.

Q: And the “Inhibition of COX activities” value (COX-1 and COX-2)?
A: Its value is “no detectable inhibition”.

Q: And the “Inhibition of constitutive and TNFα or IL-1β-induced PGE2 production” value [2]?
A: The value was “failed to inhibit”.

Q: What about the “Inhibition of RXRα/Δ80 tumor growth, compared with Sulindac” value (RXRα/Δ80 tumor) of the same compound?
A: The value was “much more potent inhibitory effect than Sulindac”.

Q: What about the “PARP cleavage with TNFα, compared with Sulindac” value ([3]; ZR-75-1 cells, K-80003 50 μM, Sulindac 75 μM, 6 hr) of the same compound?
A: The value was “more effective than Sulindac”.

Q: What about the “PARP cleavage and caspase-8 activation, with TNFα” value ([3]; various cancer cell lines) of the same compound?
A: The value was “synergistically induced PARP cleavage and caspase-8 activation”.

Q: What about the “Interaction of RXRα/Δ80 with p85α, compared with Sulindac” value (tRXRα/p85α interaction) of the same compound?
A: The value was “more potently inhibited”.

Q: For `CC1=C(CC(=O)O)c2cc(F)ccc2/C1=C\c1ccc(S(C)(=O)=O)cc1` [sulindac sulfone], which COX-inhibiting activity (COX) is on record?
A: Its COX-inhibiting activity is “no COX-inhibiting activity”.

Q: With `CC1=C(CC(=O)O)c2cc(F)ccc2/C1=C/c1ccc([S+](C)[O-])cc1` (centres unmarked) [sulindac sulfoxide] as the compound, how does the COX-inhibiting activity (COX) read?
A: Its COX-inhibiting activity is “no COX-inhibiting activity”.

Source: PMC2907921 (Cancer cell, 2010)
